Experimental data: ChEMBL document CHEMBL1781995, “Acenaphtho[1,2-b]pyrrole-based selective fibroblast growth factor receptors 1 (FGFR1) inhibitors: design, synthesis, and biological activity” (J Med Chem, 2011)

How the values were obtained:
[1] = biological target: Fibroblast growth factor receptor 1 (Homo sapiens, UniProt P11362); assay: Inhibition of FGFR1 using poly(Glu-Tyr)4:1 as substrate after 60 mins by ELISA
BXPC-3 = assay: Antiproliferative activity against human BxPC3 cells expressing FGFR after 72 hrs by SRB assay; format: functional, cell-based; conditions: BXPC-3, 72 h
Summary of the method: (§1)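 Cells seeded and grown 24 h, then exposed to increasing compound concentrations for 72 h without medium change. Fixed with cold 10% TCA 1 h at 4 °C, stained 15 min with 4 mg/mL SRB in 1% acetic acid, rinsed, dye dissolved in 10 mM Tris base, A515 read. Inhibition = (1 − A515treated/A515control)×100; IC50 by Logit method from at least three independent tests.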

T-24 = assay: Antiproliferative activity against human T24 cells expressing FGFR after 72 hrs by SRB assay; format: functional, cell-based; conditions: T-24, 72 h; summary of the method: as §1
WI-38 = assay: Antiproliferative activity against human WI38 cells expressing FGFR after 72 hrs by SRB assay; format: cell-based; conditions: WI-38, 72 h; summary of the method: as §1

Sequence of Fibroblast growth factor receptor 1 (P11362 whole entry): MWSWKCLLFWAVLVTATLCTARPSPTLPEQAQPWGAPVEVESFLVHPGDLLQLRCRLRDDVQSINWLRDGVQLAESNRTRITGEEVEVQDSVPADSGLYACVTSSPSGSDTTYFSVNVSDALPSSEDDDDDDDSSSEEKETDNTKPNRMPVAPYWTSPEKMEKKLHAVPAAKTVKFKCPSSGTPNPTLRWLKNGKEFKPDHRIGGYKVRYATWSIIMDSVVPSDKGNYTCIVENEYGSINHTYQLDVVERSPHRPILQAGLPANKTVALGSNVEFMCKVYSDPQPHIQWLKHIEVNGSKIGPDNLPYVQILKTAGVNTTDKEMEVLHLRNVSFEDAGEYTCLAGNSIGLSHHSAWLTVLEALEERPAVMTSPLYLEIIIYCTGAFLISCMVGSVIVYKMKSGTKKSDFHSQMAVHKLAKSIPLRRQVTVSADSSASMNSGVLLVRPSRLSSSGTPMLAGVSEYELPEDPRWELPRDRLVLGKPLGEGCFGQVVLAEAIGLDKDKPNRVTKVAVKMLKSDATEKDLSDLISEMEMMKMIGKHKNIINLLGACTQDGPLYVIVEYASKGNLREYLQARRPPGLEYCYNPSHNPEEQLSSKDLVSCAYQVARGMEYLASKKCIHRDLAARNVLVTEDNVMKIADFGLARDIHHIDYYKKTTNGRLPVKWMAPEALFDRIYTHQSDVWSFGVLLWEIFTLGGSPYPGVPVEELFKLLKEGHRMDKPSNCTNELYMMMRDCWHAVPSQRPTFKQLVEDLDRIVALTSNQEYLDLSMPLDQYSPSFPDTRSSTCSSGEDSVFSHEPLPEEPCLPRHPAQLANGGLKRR

IC50 [1] | IC50 (BXPC-3) | SMILES | IC50 (T-24) | IC50 (WI-38)
0.32 µM |  | CCOC(=O)C1=C2C(=NC1=O)c1cccc3c(SCCO)ccc2c13 |  | 
0.077 µM | 23.3 µM | O=C(COC(=O)C1=C2C(=NC1=O)c1cccc3cccc2c13)OCC(F)(F)C(F)(F)F | 19 µM | 48.3 µM
0.334 µM |  | Cc1c[nH]c(/C=C2\C(=O)Nc3ccccc32)c1CCC(=O)O |  | 
> 10 µM | 54.1 µM | CCCSc1ccc2c3c(cccc13)C1=NC(=O)C(C(=O)OCC(=O)OCC(F)(F)C(F)(F)F)=C12 | > 100 µM | 58.8 µM
> 10 µM |  | C=CCSc1ccc2c3c(cccc13)C1=NC(=O)C(C#N)=C12 |  | 
> 10 µM |  | CCOC(=O)C1=C2C(=NC1=O)c1cccc3c(SCCN4CCSC4)ccc2c13 |  | 
0.065 µM | 10.1 µM | CCCSC(=O)COC(=O)C1=C2C(=NC1=O)c1cccc3cccc2c13 | 10.5 µM | 25.2 µM
0.577 µM | 13.7 µM | C=CCSc1ccc2c3c(cccc13)C1=NC(=O)C(C(=O)OCC(=O)SCCC)=C12 | 71.8 µM | > 100 µM
3.6 µM |  | CC(Sc1ccc2c3c(cccc13)C1=NC(=O)C(C#N)=C12)C1(C)CSCO1 (centres undefined) |  | 
> 10 µM | 56.3 µM | CCCSC(=O)COC(=O)C1=C2C(=NC1=O)c1cccc3c(SCCC)ccc2c13 | 79.1 µM | > 100 µM
> 10 µM |  | CCCSc1ccc2c3c(cccc13)C1=NC(=O)C(C#N)=C12 |  | 
> 10 µM |  | CCOC(=O)C1=C2C(=NC1=O)c1cccc3c(SC(C)C)ccc2c13 |  | 
> 10 µM |  | N#CC1=C2C(=NC1=O)c1cccc3c(SCCc4cnccn4)ccc2c13 |  | 
> 10 µM |  | CCOC(=O)C1=C2C(=NC1=O)c1cccc3c(SC(C)C4(C)CSCO4)ccc2c13 (centres undefined) |  | 
